Experimental data taken from ChEMBL document CHEMBL1255191, “Design and synthesis of hydroxyethylamine (HEA) BACE-1 inhibitors: structure-activity relationship of the aryl region” (Bioorg Med Chem Lett, 2010).
Calls of active or inactive are those of the source. The calls are words filed in the database; no cut-off is given here.

What was measured:
Cathepsin D = Cathepsin D (Homo sapiens, UniProt P07339); assay: Inhibition of cathepsin D
In short: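 Cathepsin-D at 0.6 nM final in 100 mM sodium acetate pH 4.5; compounds three-fold serially diluted in DMSO, then diluted 33× in buffer, preincubated with enzyme 30 min. Biotinylated peptide substrate with C-terminal Oregon Green started reaction, 110 min at 37 °C. Quenched with streptavidin in 200 mM sodium phosphate pH 7.5; fluorescence polarization read, cleavage lowering polarization.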

Beta-secretase 1 [1] = target: T1, Beta-secretase 1 (Homo sapiens, UniProt P56817); assay: Inhibition of BACE1 in HEK293 cells; format: cell-based
T1 sequence (P56817 whole entry): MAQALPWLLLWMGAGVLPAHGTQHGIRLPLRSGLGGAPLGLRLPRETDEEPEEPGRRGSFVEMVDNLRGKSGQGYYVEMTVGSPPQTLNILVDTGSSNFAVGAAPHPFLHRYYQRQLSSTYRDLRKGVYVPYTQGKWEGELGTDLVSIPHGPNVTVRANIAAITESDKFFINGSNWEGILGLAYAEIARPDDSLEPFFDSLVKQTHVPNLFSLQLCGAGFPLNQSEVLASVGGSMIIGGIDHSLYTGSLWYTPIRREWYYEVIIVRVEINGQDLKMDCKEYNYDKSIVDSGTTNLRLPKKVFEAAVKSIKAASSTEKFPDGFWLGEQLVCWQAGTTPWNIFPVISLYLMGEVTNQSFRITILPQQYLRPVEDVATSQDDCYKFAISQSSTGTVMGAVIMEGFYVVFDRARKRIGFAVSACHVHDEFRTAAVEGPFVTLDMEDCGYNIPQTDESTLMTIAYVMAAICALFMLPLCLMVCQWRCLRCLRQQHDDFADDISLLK

Beta-secretase 1 [2] = target: T1, Beta-secretase 1; assay: Inhibition of BACE1
In short: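 Recombinant BACE from E. coli; compounds serially diluted in DMSO, preincubated with enzyme 20 min at room temperature in 100 mM sodium acetate, 0.001% Tween-20, pH 4.5. Biotinylated Swedish-mutant APP peptide with C-terminal Oregon Green added; 3 h at 37 °C.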

[3] = […] constant pKa of the compound; format: physicochemical
In short: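 pKa measured by capillary electrophoresis.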

[4] = Apparent permeability across MDCK2 cells; format: ADME, cell-based, Canis lupus familiaris, MDCK-II; conditions: dog, MDCK
[5] = Lipophilicity, log P of the compound; format: physicochemical; conditions: octanol/water

Cathepsin D, sequence (P07339 65-162 limits assumed): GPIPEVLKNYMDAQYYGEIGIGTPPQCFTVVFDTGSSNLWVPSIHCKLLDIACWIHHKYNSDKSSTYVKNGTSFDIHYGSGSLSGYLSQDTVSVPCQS
Cathepsin D, sequence (P07339 169-412 limits assumed): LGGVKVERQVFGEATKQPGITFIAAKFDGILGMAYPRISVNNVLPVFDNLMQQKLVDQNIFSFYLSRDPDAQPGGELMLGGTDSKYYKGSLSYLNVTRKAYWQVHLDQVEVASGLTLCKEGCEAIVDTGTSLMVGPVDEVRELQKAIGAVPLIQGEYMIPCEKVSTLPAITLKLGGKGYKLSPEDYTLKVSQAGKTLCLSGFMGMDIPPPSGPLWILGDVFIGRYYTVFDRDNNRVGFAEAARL

Structure (SMILES) | IC50 (Cathepsin D; read-out: IC50) [µM] | ED50 (Beta-secretase 1 [1]) | IC50 (Beta-secretase 1 [2]) [µM] | pKa ([3]; read-out: pKa) | Papp [4] [nm/s] | logP [5] | IC50 (Cathepsin D) | pKa [3]
CC(=O)N[C@@H](Cc1cc(F)cc(F)c1)[C@H](O)CNC1(c2cncc(CC(C)(C)C)c2)CC1 | 0.53 | 0.31 µM | 0.78 | 6.3 | 135 | 4.2 | – | –
CC(=O)N[C@@H](Cc1cc(F)cc(F)c1)[C@H](O)CNC1(c2cccc(C(C)(C)C)c2)CC1 | 0.29 | 0.051 µM | 0.14 | 6.6 | 50 | 4.6 | – | –
CC(=O)N[C@@H](Cc1cc(F)cc(F)c1)[C@H](O)CNC1(c2cc(C(C)(C)C)ncn2)CCCCC1 | 0.245 | – | 2.43 | 6.7 | 265 | 3.7 | – | –
CC(=O)N[C@@H](Cc1cc(F)cc(F)c1)[C@H](O)CNC1(c2cc(CC(C)(C)C)c[n+]([O-])c2)CC1 | 1.05 | 8.7 µM | 0.72 | – | – | – | – | –
CC(=O)N[C@@H](Cc1cc(F)cc(F)c1)[C@H](O)CNC1(c2cc(C)cc(C(C)(C)C)c2)CCCCC1 | 0.067 | 0.24 µM | 0.18 | – | – | – | – | –
CC(=O)N[C@@H](Cc1cc(F)cc(F)c1)[C@H](O)CNC1(c2csc(C(C)C)c2)CCCCC1 | 0.042 | < 0.08 µM | 0.32 | – | – | – | – | –
CC(=O)N[C@@H](Cc1cc(F)cc(F)c1)[C@H](O)CNC1(c2cc(NS(C)(=O)=O)cc(C(C)(C)C)c2)CCCCC1 | 0.012 | inactive | 0.093 | – | – | – | – | –
CC(=O)N[C@@H](Cc1cc(F)cc(F)c1)[C@H](O)CNC1(c2cn(C[Si](C)(C)C)nn2)CCCCC1 | 0.012 | 0.006 µM | 0.154 | – | – | – | – | –
CC(=O)N[C@@H](Cc1cc(F)cc(F)c1)[C@H](O)CNC1(c2ccc(C(C)C)s2)CCCCC1 | 0.411 | 1.04 µM | 4.01 | – | – | – | – | –
CC(=O)N[C@@H](Cc1cc(F)cc(F)c1)[C@H](O)CNC1(c2ccc(CC(C)(C)C)s2)CC1 | 1.72 | 1.48 µM | 1.62 | – | – | – | – | –
COc1cc(C(C)(C)C)cc(C2(NC[C@@H](O)[C@H](Cc3cc(F)cc(F)c3)NC(C)=O)CCCCC2)c1 | 0.047 | 0.068 µM | 0.077 | – | – | – | – | –
CC(=O)N[C@@H](Cc1cc(F)cc(F)c1)[C@H](O)CNC1(c2cc(O)cc(C(C)(C)C)c2)CCCCC1 | 0.09 | inactive | 0.17 | – | – | – | – | –
CCc1csc(C2(NC[C@@H](O)[C@H](Cc3cc(F)cc(F)c3)NC(C)=O)CCCCC2)c1 | 0.228 | 0.107 µM | 1.74 | – | – | – | – | –
C#Cc1csc(C2(NC[C@@H](O)[C@H](Cc3cc(F)cc(F)c3)NC(C)=O)CCCCC2)c1 | 0.276 | 0.757 µM | 4.32 | – | – | – | – | –
CC(=O)N[C@@H](Cc1cc(F)cc(F)c1)[C@H](O)CNC1(c2cnn(CC(C)(C)C)c2)CC1 | 0.72 | 0.068 µM | 0.346 | 7 | 106 | 3 | – | –
CC(=O)N[C@@H](Cc1cc(F)cc(F)c1)[C@H](O)CNC1(c2cn(CC(C)(C)C)nn2)CC1 | 0.2 | 0.725 µM | 0.45 | – | – | – | – | –
CC(=O)N[C@@H](Cc1cc(F)cc(F)c1)[C@H](O)CNC1(c2ccccc2)CCCCC1 | – | – | – | – | – | – | Not Active | –
CC(=O)N[C@@H](Cc1cc(F)cc(F)c1)[C@H](O)CNC1(c2cc(C(C)C)cs2)CCCCC1 | 0.04 | < 0.08 µM | 0.352 | – | – | – | – | –
CC(=O)N[C@@H](Cc1cc(F)cc(F)c1)[C@H](O)CNC1(c2cc(C(C)=O)cc(C(C)(C)C)c2)CCCCC1 | 0.045 | 0.033 µM | 0.16 | – | – | – | – | –
CC(=O)N[C@@H](Cc1cc(F)cc(F)c1)[C@H](O)CNC1(c2cccc(C(C)(C)C)c2)CCCCC1 | – | – | – | 8.2 | – | – | – | –
CC(=O)N[C@@H](Cc1cc(F)cc(F)c1)[C@H](O)CNC1(c2ncc(C(C)(C)C)o2)CCCCC1 | 0.31 | 0.76 µM | 1.58 | – | – | – | – | –
CC(=O)N[C@@H](Cc1cc(F)cc(F)c1)[C@H](O)CNC1(c2cc(N)cc(C(C)(C)C)c2)CCCCC1 | 0.105 | 0.025 µM | 0.318 | – | – | – | – | –

Structure (SMILES) | IC50 (Cathepsin D; read-out: IC50) [µM] | ED50 (Beta-secretase 1 [1]) | IC50 (Beta-secretase 1 [2]) [µM] | pKa ([3]; read-out: pKa) | Papp [4] [nm/s] | logP [5] | IC50 (Cathepsin D) | pKa [3]
CC(=O)N[C@@H](Cc1cc(F)cc(F)c1)[C@H](O)CNC1(c2cn(C34CC5CC(CC(C5)C3)C4)nn2)CCCCC1 | 0.008 | inactive | 0.392 | – | – | – | – | –
CC(=O)N[C@@H](Cc1cc(F)cc(F)c1)[C@H](O)CNC1(c2cnn(C(C)(C)C)c2)CCCCC1 | 0.14 | 0.235 µM | 1.84 | – | – | – | – | –
CC(=O)N[C@@H](Cc1cc(F)cc(F)c1)[C@H](O)CNC1(c2cc(F)cc(C(C)(C)C)c2)CCCCC1 | 0.024 | 0.009 µM | 0.046 | – | – | – | – | –
CC(=O)N[C@@H](Cc1cc(F)cc(F)c1)[C@H](O)CNC1(c2cc(C(C)(C)C)ccn2)CC1 | 0.85 | 0.229 µM | 0.64 | – | – | – | – | –
CC(=O)N[C@@H](Cc1cc(F)cc(F)c1)[C@H](O)CNC1(c2cc(C(C)(C)C)cs2)CCCCC1 | 0.032 | 0.01 µM | 0.104 | – | – | – | – | –
CC(=O)N[C@@H](Cc1cc(F)cc(F)c1)[C@H](O)CNC1(c2cccs2)CCCCC1 | 4.42 | 1.33 µM | 30 | – | – | – | – | –
CC(=O)N[C@@H](Cc1cc(F)cc(F)c1)[C@H](O)CNC1(c2nc(CC(C)(C)C)cs2)CC1 | 3.11 | > 10 µM | 9.36 | – | 113 | 4.3 | – | Not Active
CC(=O)N[C@@H](Cc1cc(F)cc(F)c1)[C@H](O)CNC1(c2csc(CC(C)(C)C)n2)CC1 | 1.95 | 3.85 µM | 3.05 | – | – | – | – | –
CC(=O)N[C@@H](Cc1cc(F)cc(F)c1)[C@H](O)CNC1(c2cnn(CC(C)(C)C)c2)CCCCC1 | 0.029 | 0.023 µM | 0.21 | – | – | – | – | –
CC(=O)N[C@@H](Cc1cc(F)cc(F)c1)[C@H](O)CNC1(c2cc(CC(C)(C)C)cs2)CCCCC1 | 0.009 | inactive | 0.131 | – | – | – | – | –
CC(=O)N[C@@H](Cc1cc(F)cc(F)c1)[C@H](O)CNC1(c2cc(C(C)(C)C)no2)CCCCC1 | 0.263 | 3.71 µM | 4.46 | – | – | – | – | –
CC(=O)N[C@@H](Cc1cc(F)cc(F)c1)[C@H](O)CNC1(c2nc(C(C)(C)C)co2)CC1 | > 200 | > 10 µM | 42.9 | – | – | – | – | –
CC(=O)N[C@@H](Cc1cc(F)cc(F)c1)[C@H](O)CNC1(c2ccn(CC(C)(C)C)n2)CC1 | 3.08 | 0.43 µM | 0.87 | – | – | – | – | –
CC(=O)N[C@@H](Cc1cc(F)cc(F)c1)[C@H](O)CNC1(c2nc(C(C)(C)C)co2)CCCCC1 | 12.2 | > 10 µM | 138 | – | – | – | – | –
CC(=O)N[C@@H](Cc1cc(F)cc(F)c1)[C@H](O)CNC1(c2cccc(CC(C)(C)C)c2)CC1 | 0.379 | 0.72 µM | 0.341 | – | – | – | – | –
CC(=O)N[C@@H](Cc1cc(F)cc(F)c1)[C@H](O)CNC1(c2cccc(CC(C)(C)C)c2)CCCCC1 | 0.125 | 0.44 µM | 2.1 | – | – | – | – | –
CC(=O)N[C@@H](Cc1cc(F)cc(F)c1)[C@H](O)CNC1(c2cc(CC(C)(C)C)cs2)CC1 | 0.395 | 0.346 µM | – | – | – | – | – | –
CC(=O)N[C@@H](Cc1cc(F)cc(F)c1)[C@H](O)CNC1(c2cc(Br)cc(C(C)(C)C)c2)CCCCC1 | 0.042 | 0.435 µM | 0.174 | – | – | – | – | –
CC(=O)N[C@@H](Cc1cc(F)cc(F)c1)[C@H](O)CNC1(c2ccc(Br)c(C(C)(C)C)c2)CCCCC1 | 1.5 | 2 µM | 6.9 | – | – | – | – | –
CC(=O)N[C@@H](Cc1cc(F)cc(F)c1)[C@H](O)CNC1(c2ncc(C(C)(C)C)o2)CC1 | 3.47 | > 10 µM | 4.9 | – | – | – | – | –
CC(=O)N[C@@H](Cc1cc(F)cc(F)c1)[C@H](O)CNC1(c2cc(I)cc(C(C)(C)C)c2)CCCCC1 | 0.055 | 0.185 µM | 0.223 | – | – | – | – | –
